ChEMBL document CHEMBL5352413, “Discovery of small-molecules targeting the CCL20/CCR6 axis as first-in-class inhibitors for inflammatory bowel diseases” (Eur J Med Chem, 2022)
Calls of active or inactive are those of the source. The calls are words filed in the database; no cut-off is given here.

How the values were obtained:
Mus musculus [1] = test: Anti-inflammatory activity against zymosan-induced peritonitis mouse model assessed as decrease in total proteins in peritoneal lavage at 1 mg/kg, sc administrated 1 hr prior to zymosan administration and measured after 4 hrs by BCA assay; format: functional, organism-based; details: time 5.0 hrs
In short: (§1)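 Mice fasted 2 h, then zymosan A 5 mg/mL in PBS (0.2 mL) i.p. Compound 1 mg/kg s.c. (vehicle 1% DMSO in saline, 10 mL/kg) 1 h before zymosan, or also 2 h after. Lavage at 4 h with 3 mL PBS, EDTA, heparin; centrifuged; supernatant protein by BCA (mg/mL); pellet MPO (mU/mL) or flow cytometry.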

[2] = molecular target: T1, C-C chemokine receptor type 6 (Homo sapiens) (UniProt P51684); test: Agonist activity at CCR6 (unknown origin) transfected in HEK293T cells assessed as mini-Gi recruitment at 0.030 to 300 uM measured for 20 mins by NanoBiT assay; format: functional, cell-based; details: dose 0.03-300 µM
T1 sequence (whole entry): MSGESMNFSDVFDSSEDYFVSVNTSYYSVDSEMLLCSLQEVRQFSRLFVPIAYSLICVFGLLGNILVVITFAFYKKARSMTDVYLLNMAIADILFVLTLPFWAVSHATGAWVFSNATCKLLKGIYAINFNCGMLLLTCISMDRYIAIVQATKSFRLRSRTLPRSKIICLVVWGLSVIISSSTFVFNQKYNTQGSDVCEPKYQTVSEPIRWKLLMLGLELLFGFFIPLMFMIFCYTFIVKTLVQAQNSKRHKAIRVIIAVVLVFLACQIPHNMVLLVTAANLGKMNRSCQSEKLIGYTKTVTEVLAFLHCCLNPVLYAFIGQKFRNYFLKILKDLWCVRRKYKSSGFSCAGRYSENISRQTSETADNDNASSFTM
In short: (§2)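 HEK293T cells (DMEM, 10% FBS) co-transfected with SmBiT C-tagged CCR6 or CCR5 and LgBiT N-tagged human β-arrestin-1 or miniGi; harvested 24 h later, loaded with coelenterazine h 15 min at 37 °C, 10^5 cells/well. Luminescence from recruitment induced by compound (30 nM–300 μM) read for 20 min; CCL20 (30 pM–300 nM) positive control.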

CD4+ve Th [3] = test: Cytotoxicity against human CD4+ve Th cells upto 100 uM incubated for 3 hrs by annexin/PI staining based flow cytometry; format: toxicity, cell-based
In short: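 Memory CD4+ T cells from healthy-donor PBMC (Ficoll, magnetic isolation, >95% purity), 20×10^4 cells exposed to compound at 5–500 μM for 3 h at 37 °C, 5% CO2; viability by annexin/propidium iodide flow cytometry.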

Mus musculus [4] = test: Anti-colitis activity against TNBS-induced colitis Swiss mouse model assessed as decrease in disease activity index at 1 mg/kg, sc bid for 3 days; format: functional, organism-based; details: time 3.0 day
In short: (§3)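 Female CD1 Swiss mice (7–12 weeks) skin-sensitized, then after 20 h fast given 5 mg TNBS in 50% ethanol intrarectally 6 days later. Compound 1 mg/kg or vehicle (1% DMSO in saline, 10 mL/kg) s.c. twice daily, 8 h apart, days 1–4; euthanized day 4. DAI from daily weight, stool, bleeding by blinded observers; macroscopic score; colon/lung MPO.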

Mus musculus [5] = test: Anti-inflammatory activity against zymosan-induced peritonitis mouse model assessed as decrease in total proteins in peritoneal lavage at 1 mg/kg, sc administrated 1 hr before and 2 hrs after zymosan administration and measured after 2 hrs by BCA assay; format: functional, organism-based; details: time 5.0 hrs; in short: as §1
[6] = molecular target: C-C chemokine receptor type 5 (Homo sapiens) (UniProt P51681); test: Agonist activity at CCR5 (unknown origin) transfected in HEK293T cells assessed as beta-arrestin-1 recruitment at 0.030 to 300 uM measured for 20 mins by NanoBiT assay; format: functional, cell-based; details: dose 0.03-300 µM; in short: as §2
Mus musculus [7] = test: Anti-inflammatory activity against zymosan-induced peritonitis mouse model assessed as decrease in MPO activity in peritoneal lavage at 1 mg/kg, sc administrated 1 hr before and 2 hrs after zymosan administration and measured after 2 hrs by absorbance based assay; format: functional, organism-based; details: time 5.0 hrs; in short: as §1
[8] = molecular target: C-C chemokine receptor type 5 (Homo sapiens) (UniProt P51681); test: Antagonist activity at CCR5 (unknown origin) transfected in HEK293T cells assessed as CCL5-induced beta-arrestin-1 recruitment at 0.030 to 300 uM measured for 20 mins by NanoBiT assay; format: functional, cell-based; details: filed as antagonist, dose 0.03-300 µM
In short: (§4)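 NanoBiT complementation in co-transfected HEK293T cells (SmBiT-tagged CCR6 or CCR5, LgBiT-tagged β-arrestin-1 or miniGi), coelenterazine h 15 min at 37 °C. After compound exposure (30 nM–300 μM), cells were stimulated with CCL20 10 nM (CCR6) or CCL5 5 nM (CCR5) and inhibition of chemokine-induced recruitment was monitored by luminescence.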

CD4+ve Th [9] = test: Inhibition of cell migration of CCL20-induced human CD4+ve Th cells expressing CCR6 at 50 uM incubated for 3 hrs by FACS analysis; format: functional, cell-based
In short: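 Memory CD4+ T cells (20×10^4) in upper chamber of 5.0 μm transwell in IMDM with 0.5% BSA, preincubated with compound (0.5–50 μM) 15 min at 4 °C; 500 ng/ml CCL20 in lower chamber. After 3 h at 37 °C, migrated cells counted with counting beads by flow cytometry; migration index = CCL20-driven / medium-only migration; duplicate or triplicate.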

Mus musculus [10] = test: Anti-inflammatory activity against zymosan-induced peritonitis mouse model assessed as decrease in neutrophil recruitment in peritoneal lavage at 1 mg/kg, sc administrated 1 hr prior to zymosan administration and measured after 4 hrs by PI staining based flow cytometry; format: functional, organism-based; details: time 5.0 hrs; in short: as §1
[11] = molecular target: T1, C-C chemokine receptor type 6 (Homo sapiens); test: Antagonist activity at CCR6 (unknown origin) transfected in HEK293T cells assessed as CCL20-induced beta-arrestin-1 recruitment at 0.030 to 300 uM measured for 20 mins by NanoBiT assay; format: functional, cell-based; details: filed as antagonist, dose 0.03-300 µM; in short: as §4
Mus musculus [12] = test: Anti-colitis activity against TNBS-induced colitis Swiss mouse model assessed as decrease in neutrophil infiltration by measuring MPO activity in colon at 1 mg/kg, sc bid for 3 days by absorbance based assay; format: functional, organism-based; details: time 3.0 day; in short: as §3
Mus musculus [13] = test: Anti-inflammatory activity against zymosan-induced peritonitis mouse model assessed as decrease in MPO activity in peritoneal lavage at 1 mg/kg, sc administrated 1 hr prior to zymosan administration and measured after 4 hrs by absorbance based assay; format: functional, organism-based; details: time 5.0 hrs; in short: as §1
[14] = molecular target: T1, C-C chemokine receptor type 6 (Homo sapiens); test: Agonist activity at CCR6 (unknown origin) transfected in HEK293T cells assessed as beta-arrestin-1 recruitment at 0.030 to 300 uM measured for 20 mins by NanoBiT assay; format: functional, cell-based; details: dose 0.03-300 µM; in short: as §2
[15] = molecular target: T1, C-C chemokine receptor type 6 (Homo sapiens); test: Antagonist activity at CCR6 (unknown origin) transfected in HEK293T cells assessed as CCL20-induced mini-Gi recruitment at 0.030 to 300 uM measured for 20 mins by NanoBiT assay; format: functional, cell-based; details: filed as antagonist, dose 0.03-300 µM; in short: as §4
Mus musculus [16] = test: Anti-colitis activity against TNBS-induced colitis Swiss mouse model assessed as decrease in neutrophil infiltration by measuring MPO activity in lung at 1 mg/kg, sc bid for 3 days by absorbance based assay; format: functional, organism-based; details: time 3.0 day; in short: as §3
Mus musculus [17] = test: Anti-colitis activity against TNBS-induced colitis Swiss mouse model assessed as decrease in macroscopic injury at 1 mg/kg, sc bid for 3 days; format: functional, organism-based; details: time 3.0 day; in short: as §3

C-C chemokine receptor type 5 (Homo sapiens), sequence (P51681 whole entry, looked up): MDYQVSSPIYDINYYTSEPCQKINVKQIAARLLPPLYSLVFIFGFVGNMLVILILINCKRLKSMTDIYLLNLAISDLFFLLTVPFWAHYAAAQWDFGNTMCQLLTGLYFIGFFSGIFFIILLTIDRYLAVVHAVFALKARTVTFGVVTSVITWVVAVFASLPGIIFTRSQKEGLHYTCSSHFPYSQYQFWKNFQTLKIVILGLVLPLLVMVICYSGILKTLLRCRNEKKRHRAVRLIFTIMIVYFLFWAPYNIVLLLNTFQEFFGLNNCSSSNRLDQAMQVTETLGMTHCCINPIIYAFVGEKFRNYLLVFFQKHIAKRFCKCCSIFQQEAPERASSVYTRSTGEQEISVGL

Row | Activity [2] | Activity [6] | Activity [8] | Activity [11] | Activity [14] | Activity [15] | Compound | Activity (Mus musculus [1]) | Activity (CD4+ve Th [3]) | Activity (Mus musculus [4]) | Activity (Mus musculus [5]) | Activity (Mus musculus [7]) | inhibition (CD4+ve Th [9]) | Activity (Mus musculus [10]) | Activity (Mus musculus [12]) | Activity (Mus musculus [13]) | Activity (Mus musculus [16]) | Activity (Mus musculus [17])
1 | inactive | inactive | Active | Active | inactive | Active | Cc1c(C(=O)Nc2ccc(C(F)(F)F)cc2)oc2ccccc12 | inactive | Non-Toxic | Active | Active | Active | Active | inactive | Active | inactive | Active | Active
2 | – | – | – | – | – | – | C/C(=N\Nc1ccc2ccccc2n1)c1cccc(C(F)(F)F)c1 | – | Non-Toxic | – | – | – | – | – | – | – | – | –
3 | – | – | – | – | – | – | Cc1c(C(=O)Nc2cccc(F)c2)oc2ccccc12 | – | Non-Toxic | – | – | – | – | – | – | – | – | –
